From ChEMBL document CHEMBL1143000, “Application of the phosphoramidate ProTide approach to 4'-azidouridine confers sub-micromolar potency versus hepatitis C virus on an inactive nucleoside” (J Med Chem, 2007)

Tests used:
[1] = Inhibition of HCV NS5B570n-BK RNA polymerase; design: species or system Hepacivirus hominis
Outline: (§1)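 Recombinant HCV genotype 1b NS5B truncated at residue 570, from strain Con1 or strain BK. RNA synthesis was run primer-independently on HCV genome-derived cIRES RNA template. Read-out was incorporation of radiolabeled UMP into acid-insoluble RNA product.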

[2] = Inhibition of HCV NS5B570-Con1 RNA polymerase; design: species or system Hepacivirus hominis; outline: as §1
Hepatitis C virus = experiment: Inhibition of HCV RNA replication in 2209-23 cells transfected with bicistronic HCV replicon; assay type: functional, Hepacivirus hominis
Outline: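 Huh-7-derived 2209-23 cells stably carry a bicistronic genotype 1b HCV replicon with a renilla luciferase reporter. Replication is read as luciferase signal. EC50 is the concentration that reduces HCV replication by 50%.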

[3] = Cytotoxicity against in 2209-23 cells by WST assay; assay type: cell-based; conditions: human
Outline: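 Cell viability read by WST assay in 2209-23 replicon cells (Huh-7 derived, stably carrying a genotype 1b bicistronic HCV replicon). CC50 is the concentration that reduces cell viability by 50%.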

Compound: [N-]=[N+]=N[C@]1(COP(=O)(O)OP(=O)(O)OP(=O)(O)O)O[C@@H](n2ccc(=O)[nH]c2=O)[C@@H](O)[C@H]1O
- IC50 [1]: 0.23 µM
- IC50 [2]: 0.22 µM

Compound: CCOC(=O)CN(C)P(=O)(OC[C@@]1(N=[N+]=[N-])O[C@@H](n2ccc(=O)[nH]c2=O)[C@@H](O)[C@H]1O)Oc1ccccc1 (some centres not stated)
- EC50 (Hepatitis C virus; Hepatitis C virus): > 100 µM
- CC50 [3]: > 100 µM

Compound: COC(=O)[C@H](C)NP(=O)(OC[C@@]1(N=[N+]=[N-])O[C@@H](n2ccc(=O)[nH]c2=O)[C@@H](O)[C@H]1O)Oc1ccccc1 (some centres not stated)
- EC50 (Hepatitis C virus; Hepatitis C virus): 3.1 µM
- CC50 [3]: > 100 µM

Compound: CCOC(=O)[C@H](Cc1ccccc1)NP(=O)(OC[C@@]1(N=[N+]=[N-])O[C@@H](n2ccc(=O)[nH]c2=O)[C@@H](O)[C@H]1O)Oc1ccccc1 (some centres not stated)
- EC50 (Hepatitis C virus; Hepatitis C virus): 1.37 µM
- CC50 [3]: > 100 µM

Compound: [N-]=[N+]=N[C@]1(CO)O[C@@H](n2ccc(=O)[nH]c2=O)[C@@H](O)[C@H]1O
- EC50 (Hepatitis C virus; Hepatitis C virus): > 100 µM
- CC50 [3]: > 100 µM

Compound: CCOC(=O)C1(NP(=O)(OC[C@@]2(N=[N+]=[N-])O[C@@H](n3ccc(=O)[nH]c3=O)[C@@H](O)[C@H]2O)Oc2ccccc2)CCCC1 (some centres not stated)
- EC50 (Hepatitis C virus; Hepatitis C virus): > 100 µM
- CC50 [3]: > 100 µM

Compound: [N-]=[N+]=N[C@]1(COP(=O)(O)OP(=O)(O)OP(=O)(O)O)O[C@@H](n2ccc(N)nc2=O)[C@@H](O)[C@H]1O
- IC50 [1]: 0.29 µM
- IC50 [2]: 0.32 µM

Compound: CCOC(=O)[C@H](CCSC)NP(=O)(OC[C@@]1(N=[N+]=[N-])O[C@@H](n2ccc(=O)[nH]c2=O)[C@@H](O)[C@H]1O)Oc1ccccc1 (some centres not stated)
- EC50 (Hepatitis C virus; Hepatitis C virus): 14 µM
- CC50 [3]: > 100 µM

Compound: CC(C)(NP(=O)(OC[C@@]1(N=[N+]=[N-])O[C@@H](n2ccc(=O)[nH]c2=O)[C@@H](O)[C@H]1O)Oc1ccccc1)C(=O)OCc1ccccc1 (some centres not stated)
- EC50 (Hepatitis C virus; Hepatitis C virus): 3.4 µM
- CC50 [3]: > 100 µM

Compound: [N-]=[N+]=N[C@]1(COP(=O)(NC2(C(=O)OCc3ccccc3)CCCC2)Oc2ccccc2)O[C@@H](n2ccc(=O)[nH]c2=O)[C@@H](O)[C@H]1O (some centres not stated)
- EC50 (Hepatitis C virus; Hepatitis C virus): < 100 µM
- CC50 [3]: > 100 µM

Compound: CC(C)[C@H](NP(=O)(OC[C@@]1(N=[N+]=[N-])O[C@@H](n2ccc(=O)[nH]c2=O)[C@@H](O)[C@H]1O)Oc1ccccc1)C(=O)OCc1ccccc1 (some centres not stated)
- EC50 (Hepatitis C virus; Hepatitis C virus): < 100 µM
- CC50 [3]: > 100 µM

Compound: C[C@H](NP(=O)(OC[C@@]1(N=[N+]=[N-])O[C@@H](n2ccc(=O)[nH]c2=O)[C@@H](O)[C@H]1O)Oc1ccccc1)C(=O)OC(C)(C)C (some centres not stated)
- EC50 (Hepatitis C virus; Hepatitis C virus): 5.1 µM
- CC50 [3]: > 100 µM

Compound: CCOC(=O)CCNP(=O)(OC[C@@]1(N=[N+]=[N-])O[C@@H](n2ccc(=O)[nH]c2=O)[C@@H](O)[C@H]1O)Oc1ccccc1 (some centres not stated)
- EC50 (Hepatitis C virus; Hepatitis C virus): > 100 µM
- CC50 [3]: > 100 µM

Compound: C[C@H](NP(=O)(OC[C@@]1(N=[N+]=[N-])O[C@@H](n2ccc(=O)[nH]c2=O)[C@@H](O)[C@H]1O)Oc1ccccc1)C(=O)OCc1ccccc1 (some centres not stated)
- EC50 (Hepatitis C virus; Hepatitis C virus): 0.61 µM
- CC50 [3]: > 100 µM

Compound: CCOC(=O)[C@H](CC(C)C)NP(=O)(OC[C@@]1(N=[N+]=[N-])O[C@@H](n2ccc(=O)[nH]c2=O)[C@@H](O)[C@H]1O)Oc1ccccc1 (some centres not stated)
- EC50 (Hepatitis C virus; Hepatitis C virus): 2.3 µM
- CC50 [3]: > 100 µM

Compound: CCOC(=O)[C@H](C)NP(=O)(OC[C@@]1(N=[N+]=[N-])O[C@@H](n2ccc(=O)[nH]c2=O)[C@@H](O)[C@H]1O)Oc1ccccc1 (some centres not stated)
- EC50 (Hepatitis C virus; Hepatitis C virus): 1.3 µM
- CC50 [3]: > 100 µM

Compound: CCC(C)OC(=O)[C@H](C)NP(=O)(OC[C@@]1(N=[N+]=[N-])O[C@@H](n2ccc(=O)[nH]c2=O)[C@@H](O)[C@H]1O)Oc1ccccc1 (some centres not stated)
- EC50 (Hepatitis C virus; Hepatitis C virus): 0.63 µM
- CC50 [3]: > 100 µM

Compound: CCCCOC(=O)[C@H](C)NP(=O)(OC[C@@]1(N=[N+]=[N-])O[C@@H](n2ccc(=O)[nH]c2=O)[C@@H](O)[C@H]1O)Oc1ccccc1 (some centres not stated)
- EC50 (Hepatitis C virus; Hepatitis C virus): 1.2 µM
- CC50 [3]: > 100 µM

Compound: [N-]=[N+]=N[C@]1(COP(=O)(N[C@@H](Cc2ccccc2)C(=O)OCc2ccccc2)Oc2ccccc2)O[C@@H](n2ccc(=O)[nH]c2=O)[C@@H](O)[C@H]1O (some centres not stated)
- EC50 (Hepatitis C virus; Hepatitis C virus): < 100 µM
- CC50 [3]: > 100 µM

Compound: CCOC(=O)C(C)(C)NP(=O)(OC[C@@]1(N=[N+]=[N-])O[C@@H](n2ccc(=O)[nH]c2=O)[C@@H](O)[C@H]1O)Oc1ccccc1 (some centres not stated)
- EC50 (Hepatitis C virus; Hepatitis C virus): 10.3 µM
- CC50 [3]: > 100 µM

Compound: C[C@H](NP(=O)(OC[C@@]1(N=[N+]=[N-])O[C@@H](n2ccc(=O)[nH]c2=O)[C@@H](O)[C@H]1O)Oc1cccc2ccccc12)C(=O)OCc1ccccc1 (some centres not stated) [listing 1 of 3 here]
- EC50 (Hepatitis C virus): 0.39 µM

Compound: C[C@H](NP(=O)(OC[C@@]1(N=[N+]=[N-])O[C@@H](n2ccc(=O)[nH]c2=O)[C@@H](O)[C@H]1O)Oc1cccc2ccccc12)C(=O)OCc1ccccc1 (some centres not stated) [listing 2 of 3 here]
- EC50 (Hepatitis C virus): 0.22 µM

Compound: CCOC(=O)[C@@H]1CCCN1P(=O)(OC[C@@]1(N=[N+]=[N-])O[C@@H](n2ccc(=O)[nH]c2=O)[C@@H](O)[C@H]1O)Oc1ccccc1 (some centres not stated)
- EC50 (Hepatitis C virus; Hepatitis C virus): 6 µM
- CC50 [3]: > 100 µM

Compound: C[C@@H](NP(=O)(OC[C@@]1(N=[N+]=[N-])O[C@@H](n2ccc(=O)[nH]c2=O)[C@@H](O)[C@H]1O)Oc1ccccc1)C(=O)OCc1ccccc1 (some centres not stated)
- EC50 (Hepatitis C virus; Hepatitis C virus): 1.2 µM
- CC50 [3]: > 100 µM

Compound: CC(C)OC(=O)[C@H](C)NP(=O)(OC[C@@]1(N=[N+]=[N-])O[C@@H](n2ccc(=O)[nH]c2=O)[C@@H](O)[C@H]1O)Oc1ccccc1 (some centres not stated)
- EC50 (Hepatitis C virus; Hepatitis C virus): 0.77 µM
- CC50 [3]: > 100 µM

Compound: [N-]=[N+]=N[C@]1(COP(=O)(NCC(=O)OCc2ccccc2)Oc2ccccc2)O[C@@H](n2ccc(=O)[nH]c2=O)[C@@H](O)[C@H]1O (some centres not stated)
- EC50 (Hepatitis C virus; Hepatitis C virus): 1.6 µM
- CC50 [3]: > 100 µM

Compound: C[C@H](NP(=O)(OC[C@@]1(N=[N+]=[N-])O[C@@H](n2ccc(=O)[nH]c2=O)[C@@H](O)[C@H]1O)Oc1cccc2ccccc12)C(=O)OCc1ccccc1 (some centres not stated) [listing 3 of 3 here]
- EC50 (Hepatitis C virus; Hepatitis C virus): 0.43 µM
- CC50 [3]: > 100 µM
